≈ marks a conversion by molar mass, not a printed value. Calls of active or inactive are those of the source. The calls are words filed in the database; no cut-off is given here.
Assays:
Yellow fever virus = test: Antiviral activity against Yellow fever virus 17D infected in BHK cells assessed as protection against virus-induced cytopathogenicity after 3 to 4 days by MTT assay; format: functional, cell-based
Candida parapsilosis = test: Antimicrobial activity against Candida parapsilosis ATCC 22019 after 24 hrs by twofold serial microdilution method; format: functional, organism-based
[1] = test system: Human immunodeficiency virus 1; test: Antiviral activity against HIV1 3B infected in human MT4 cells assessed as protection against virus-induced cytopathogenicity by MTT assay; format: functional, organism-based; conditions: Human immunodeficiency virus 1, 3B
Poliovirus 1 = test: Antiviral activity against Poliovirus type 1 ATCC VR-1562 infected in African green monkey Vero 76 cells assessed as reduction of virus-plaque formation after 2 days by crystal violet staining; format: functional, organism-based; conditions: Enterovirus C, ATCC VR-1562, Vero, 48 h
[2] = test system: Mycobacterium tuberculosis; test: Antimycobacterial activity against drug-sensitive Mycobacterium tuberculosis Spec. 192; format: functional
Summary of the method: (§1)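 Classical test-tube successive-dilution method in Youmans' modification of Proskauer and Beck liquid medium with 10% bovine serum. Inoculum came from 14-day cultures. DMSO stock was 10 mg/mL, diluted geometrically in medium. Tubes were incubated at 37 °C. Concentrations tested were 3.1, 6.2, 12.5, 25, 50 and 100 µg/ml. MIC is the minimum concentration inhibiting growth relative to compound-free tubes.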

[3] = Cytotoxicity against human MT4 cells; format: cell-based
Coxsackievirus B5 = test: Antiviral activity against Human coxsackievirus B5 ATCC VR-29 infected in African green monkey Vero 76 cells assessed as reduction of virus-plaque formation after 3 days by crystal violet staining; format: functional, organism-based; conditions: Enterovirus B, ATCC VR-29, Vero, 72 h
Summary of the method: (§2)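 Plaque reduction: Vero-76 at 2x10^5 cells/well grown to confluent monolayers, infected 2 h at 50–100 PFU/well; after removing unadsorbed virus, overlay of D-MEM, 1% inactivated FBS, 0.75% methylcellulose with or without serial compound dilutions; 3 days at 37°C, fixed and stained with crystal violet in 50% ethanol, plaques counted; EC50 by linear regression.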

[4] = test system: Vesicular stomatitis virus; test: Antiviral activity against Vesicular stomatitis virus ATCC VR 1540 infected in African green monkey Vero 76 cells assessed as reduction of virus-plaque formation after 2 days by crystal violet staining; format: functional, organism-based; conditions: ATCC VR 1540, Vero, 48 h
[5] = Antiviral activity against Bovine viral diarrhea virus 1-NADL ATCC VR-534 infected in MDBK cells assessed as protection against virus-induced cytopathogenicity after 3 to 4 days by MTT assay; format: functional, cell-based; conditions: Bovine viral diarrhea virus isolates and strains, ATCC VR-534, MDBK
Summary of the method: (§3)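 Cells seeded in 96-well plates (BHK 5x10^4, MDBK 3x10^4 cells/well), grown overnight to confluence, infected at m.o.i. 0.01 (BHK for Reo-1, MDBK for BVDV); serial compound dilutions in maintenance medium with 0.5% inactivated FBS added after 1 h; viability by MTT after 3–4 days at 37°C; EC50 for 50% protection by linear regression.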

[6] = test system: Mycobacterium tuberculosis; test: Antimycobacterial activity against Mycobacterium tuberculosis H37Rv ATCC 25618; format: functional; summary of the method: as §1
Candida albicans [7] = test: Antimicrobial activity against Candida albicans ATCC 90028 after 24 hrs by twofold serial microdilution method; format: functional, organism-based
[8] = Cytotoxicity against African green monkey Vero 76 cells assessed as cell viability after 48 to 96 hrs by crystal violet staining; format: cell-based; conditions: chlorocebus sabaeus
Pseudomonas aeruginosa [9] = test: Antimicrobial activity against Pseudomonas aeruginosa ATCC 15442 after 18 hrs by twofold serial microdilution method; format: functional, organism-based
[10] = test system: Bordetella bronchiseptica; test: Antimicrobial activity against Bordetella bronchiseptica ATCC 4617 after 18 hrs by twofold serial microdilution method; format: functional, organism-based
Escherichia coli [11] = test: Antimicrobial activity against Escherichia coli ATCC 10538 after 18 hrs by twofold serial microdilution method; format: functional, organism-based
Candida albicans [12] = test: Antimicrobial activity against Candida albicans ATCC 10231 after 24 hrs by twofold serial microdilution method; format: functional, organism-based
Human alphaherpesvirus 1 = test: Antiviral activity against Human herpesvirus 1 KOS ATCC VR-1493 infected in African green monkey Vero 76 cells assessed as reduction of virus-plaque formation after 3 days by crystal violet staining; format: functional, organism-based; conditions: Human alphaherpesvirus 1, KOS ATCC VR1493, Vero, 72 h; summary of the method: as §2
Escherichia coli [13] = test: Antimicrobial activity against Escherichia coli NCTC 8196 after 18 hrs by twofold serial microdilution method; format: functional, organism-based
Pseudomonas aeruginosa [14] = test: Antimicrobial activity against Pseudomonas aeruginosa NCTC 6749 after 18 hrs by twofold serial microdilution method; format: functional, organism-based
[15] = Cytotoxicity against bovine MDBK cells assessed as cell viability after 48 to 96 hrs by MTT assay; format: cell-based, Bos taurus; conditions: cattle
Escherichia coli [16] = test: Antimicrobial activity against Escherichia coli ATCC 25922 after 18 hrs by twofold serial microdilution method; format: functional, organism-based
[17] = test system: Mammalian orthoreovirus 1; test: Antiviral activity against Reovirus type-1 ATCC VR-214 infected in BHK cells assessed as protection against virus-induced cytopathogenicity after 3 to 4 days by MTT assay; format: functional, cell-based; conditions: Mammalian orthoreovirus 1, ATCC VR-214, BHK; summary of the method: as §3
Vaccinia virus = test: Antiviral activity against Human Vaccinia virus ATCC VR-1549 infected in African green monkey Vero 76 cells assessed as reduction of virus-plaque formation after 3 days by crystal violet staining; format: functional, organism-based; conditions: Orthopoxvirus vaccinia, ATCC VR-1549, Vero, 72 h
Pseudomonas aeruginosa [18] = test: Antimicrobial activity against Pseudomonas aeruginosa ATCC 27863 after 18 hrs by twofold serial microdilution method; format: functional, organism-based
[19] = Cytotoxicity against BHK cells assessed as cell viability after 48 to 96 hrs by MTT assay; format: cell-based, Mesocricetus auratus; conditions: hamster
WIL2-NS = test: Cytotoxicity against human WIL2-NS cells after 96 hrs by MTT assay; format: functional
Summary of the method: (§4)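 Leukaemia/lymphoma lines seeded at 1×10^5 cells/ml in RPMI-1640 with 10% FCS and penicillin/streptomycin; incubated with serial dilutions at 37°C, 5% CO2; viability by MTT after 96 h; value is concentration reducing proliferation by 50%, with untreated controls undergoing at least three rounds of multiplication.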

CCRF-SB = test: Cytotoxicity against human CCRF-SB cells after 96 hrs by MTT assay; format: functional; summary of the method: as §4
CCRF-CEM = test: Cytotoxicity against human CCRF-CEM cells after 96 hrs by MTT assay; format: functional; summary of the method: as §4

Compound | EC50 (Yellow fever virus) [µM] | Activity (Candida parapsilosis) | EC50 [1] [µM] | EC50 (Poliovirus 1) [µM] | MIC [2] [µg/mL] | CC50 [3] [µM] | EC50 (Coxsackievirus B5) [µM] | EC50 [4] [µM] | EC50 [5] [µM] | MIC [6] [µg/mL] | Activity (Candida albicans [7]) | CC50 [8] [µM] | Activity (Pseudomonas aeruginosa [9]) | Activity [10] | Activity (Escherichia coli [11]) | Activity (Candida albicans [12]) | EC50 (Human alphaherpesvirus 1) [µM] | Activity (Escherichia coli [13]) | Activity (Pseudomonas aeruginosa [14]) | CC50 [15] [µM] | also measured
CCCCc1ccc(NC(=S)Nc2cccc(C(F)(F)F)c2)c(C)c1 | > 9 | inactive | > 43 | > 18 | 100 (≈ 273 µM) | 43 | > 18 | > 18 | > 10 | 50 (≈ 136 µM) | inactive | 18 | inactive | inactive | inactive | inactive | > 18 | inactive | inactive | 10 | Activity (Escherichia coli [16]): inactive; EC50 [17]: > 9 µM; EC50 (Vaccinia virus): > 18 µM; Activity (Pseudomonas aeruginosa [18]): inactive; CC50 [19]: 9 µM
Cc1ccc(NC(=S)Nc2cccc(C(F)(F)F)c2)cc1Cl | > 10 | inactive | > 20 | > 20 | > 100 | 20 | > 20 | > 20 | > 10 | > 100 | inactive | 20 | inactive | inactive | inactive | inactive | > 20 | inactive | inactive | 10 | Activity (Escherichia coli [16]): inactive; EC50 [17]: > 10 µM; EC50 (Vaccinia virus): > 20 µM; Activity (Pseudomonas aeruginosa [18]): inactive; CC50 [19]: 10 µM
COc1cccc2c1C(=O)c1c(O)c3c(c(O)c1C2=O)C[C@@](O)(C(=O)CO)C[C@@H]3O[C@H]1C[C@H](N)[C@H](O)[C@H](C)O1 [DOXORUBICIN] | – | – | – | – | – | – | – | – | – | – | – | – | – | – | – | – | – | – | – | – | CC50 (WIL2-NS): 0.02 µM; CC50 (CCRF-SB): 0.03 µM; CC50 (CCRF-CEM): 0.02 µM

Source: ChEMBL document CHEMBL3616436, “Synthesis, cytotoxicity and antimicrobial activity of thiourea derivatives incorporating 3-(trifluoromethyl)phenyl moiety” (Eur J Med Chem, 2015)
